{
  "source": "ChEMBL document CHEMBL4706633",
  "about": "“Design, Synthesis, and Biological Evaluation of a Series of Oxazolone Carboxamides as a Novel Class of Acid Ceramidase Inhibitors” (J Med Chem, 2020)",
  "key": {"[1]": {"assay": "AUC in C57BL/6 mouse at 3 mg/kg, iv measured up to 4 hrs by LC/MS-MS analysis", "type": "ADME, organism-based", "set-up": "route intravenous, dose 3 mg/kg, time <=4", "conditions": "in vivo"}, "[2]": {"assay": "Kinetic solubility in pH 7.4 PBS buffer at 250 uM incubated for 1 hr by UPLC/MS analysis", "type": "physicochemical", "conditions": "read-out: Kinetic_solubility", "procedure,_shortened": "(§1)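 Kinetic aqueous solubility was measured in PBS, pH 7.4. Metabolic stability was measured as t1/2 in mouse plasma and mouse liver microsomes, with microsomal data also given as % compound remaining at 1 h. Values are means of at least two independent experiments, each in two technical replicates.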"}, "[3]": {"target": "T1, Acid ceramidase (Homo sapiens) (UniProt Q13510)", "T1 sequence (whole entry)": "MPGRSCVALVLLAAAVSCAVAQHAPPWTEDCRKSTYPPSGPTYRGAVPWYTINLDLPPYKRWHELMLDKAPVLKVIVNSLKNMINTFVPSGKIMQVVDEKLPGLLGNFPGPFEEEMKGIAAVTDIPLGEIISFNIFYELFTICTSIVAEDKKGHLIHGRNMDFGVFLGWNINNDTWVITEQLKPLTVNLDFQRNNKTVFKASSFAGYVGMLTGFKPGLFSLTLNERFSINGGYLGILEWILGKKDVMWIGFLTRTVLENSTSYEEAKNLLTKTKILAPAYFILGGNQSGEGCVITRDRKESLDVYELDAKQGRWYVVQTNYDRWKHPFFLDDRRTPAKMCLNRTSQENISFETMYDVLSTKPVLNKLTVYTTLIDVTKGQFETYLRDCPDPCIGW", "assay": "Inhibition of acid ceramidase in human SH-SY5Y cells assessed as reduction in sphingolipid levels at 1 to 10 uM incubated for 3 hrs by LC-MS analysis", "type": "cell-based", "conditions": "dose 1-10 µM", "procedure,_shortened": "(§2)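 SH-SY5Y human neuroblastoma cells were exposed for 3 h at 1, 2.5, 5 or 10 μM. Cellular sphingolipids (Cer species, So, SM, HexCer) were quantified by LC/MS. Data are means ± SEM of at least six determinations, with experiments repeated twice. Significance was taken at p < 0.05.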"}, "[4]": {"target": "T2, Acid ceramidase (Homo sapiens, UniProt Q13510)", "T2 sequence (Q13510 whole entry)": "T1 sequence (whole entry)", "assay": "Inhibition of human acid ceramidase using Rbm14-12 fluorogenic substrate incubated for 1 hr by fluorescence assay", "conditions": "read-out: IC50"}, "[5]": {"system": "SH-SY5Y", "assay": "Effect on HexCer (d18:1/16:0) levels in human SH-SY5Y cells at 10 uM incubated for 1 to 6 hrs by LC-MS analysis", "type": "functional, cell-based", "conditions": "time 1-6 hrs", "procedure,_shortened": "(§3)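 SH-SY5Y neuroblastoma cultures were treated at 10 μM for 1, 3 or 6 h. Intracellular sphingolipids (Cer, So, SM, HexCer) were then identified and quantified by LC/MS.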"}, "[6]": {"assay": "Cmax in C57BL/6 mouse at 10 mg/kg, po measured up to 4 hrs by LC/MS-MS analysis", "type": "ADME, organism-based", "set-up": "route oral, dose 10 mg/kg, time <=4", "conditions": "in vivo", "procedure,_shortened": "(§4)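 C57BL/6 mice were dosed intravenously at 3 mg/kg or orally at 10 mg/kg. Plasma PK parameters were derived per route: clearance, Vdss and t1/2 after i.v. dosing, and tmax, Cmax, t1/2 and AUC after oral dosing. Oral bioavailability F was estimated from the oral and i.v. exposures.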"}, "[7]": {"assay": "Clearance in C57BL/6 mouse at 10 mg/kg, po measured up to 4 hrs by LC/MS-MS analysis", "type": "ADME, organism-based", "conditions": "in vivo"}, "[8]": {"target": "T1, Acid ceramidase (Homo sapiens)", "assay": "Inhibition of acid ceramidase in human SH-SY5Y cells assessed as reduction in sphingosine level at 10 uM incubated for 1 to 6 hrs by LC-MS analysis", "type": "cell-based", "conditions": "time 1-6 hrs", "procedure,_shortened": "as §3"}, "[9]": {"assay": "Volume of distribution at steady state in C57BL/6 mouse at 3 mg/kg, iv measured up to 4 hrs by LC/MS-MS analysis", "type": "ADME, organism-based", "conditions": "in vivo", "procedure,_shortened": "as §4"}, "[10]": {"assay": "Elimination half life in C57BL/6 mouse at 3 mg/kg, iv measured up to 4 hrs by LC/MS-MS analysis", "type": "ADME, organism-based", "conditions": "in vivo", "procedure,_shortened": "as §4"}, "[11]": {"system": "SH-SY5Y", "assay": "Effect on SM (d18:1/16:0) levels in human SH-SY5Y cells at 1 to 10 uM incubated for 3 hrs by LC-MS analysis", "type": "functional, cell-based", "conditions": "dose 1-10 µM", "procedure,_shortened": "as §2"}, "[12]": {"target": "T1, Acid ceramidase (Homo sapiens)", "assay": "Inhibition of acid ceramidase in human SH-SY5Y cells assessed as intracellular accumulation of Cer (d18:1/16:0) at 1 to 10 uM incubated for 3 hrs by LC-MS analysis", "type": "cell-based", "conditions": "dose 1-10 µM", "procedure,_shortened": "as §2"}, "[13]": {"assay": "Half life in mouse liver microsomes at 4.6 uM in presence of NADPH by LC/MS-MS analysis", "type": "ADME, Microsome", "procedure,_shortened": "as §1"}, "[14]": {"assay": "Oral bioavailability in C57BL/6 mouse at 10 mg/kg measured up to 4 hrs by LC/MS-MS analysis", "type": "ADME, organism-based", "conditions": "in vivo", "procedure,_shortened": "as §4"}, "[15]": {"assay": "Tmax in C57BL/6 mouse at 10 mg/kg, po measured up to 4 hrs by LC/MS-MS analysis", "type": "ADME, organism-based", "conditions": "in vivo", "procedure,_shortened": "as §4"}, "[16]": {"assay": "AUC in C57BL/6 mouse at 10 mg/kg, po measured up to 4 hrs by LC/MS-MS analysis", "type": "ADME, organism-based", "set-up": "route oral, dose 10 mg/kg, time <=4", "conditions": "in vivo", "procedure,_shortened": "as §4"}, "[17]": {"target": "T1, Acid ceramidase (Homo sapiens)", "assay": "Inhibition of acid ceramidase in human SH-SY5Y cells assessed as reduction in sphingosine level at 1 to 10 uM incubated for 3 hrs by LC-MS analysis", "type": "cell-based", "conditions": "dose 1-10 µM", "procedure,_shortened": "as §2"}, "[18]": {"target": "T3, N-acylethanolamine-hydrolyzing acid amidase (Homo sapiens) (UniProt Q02083)", "T3 sequence (whole entry)": "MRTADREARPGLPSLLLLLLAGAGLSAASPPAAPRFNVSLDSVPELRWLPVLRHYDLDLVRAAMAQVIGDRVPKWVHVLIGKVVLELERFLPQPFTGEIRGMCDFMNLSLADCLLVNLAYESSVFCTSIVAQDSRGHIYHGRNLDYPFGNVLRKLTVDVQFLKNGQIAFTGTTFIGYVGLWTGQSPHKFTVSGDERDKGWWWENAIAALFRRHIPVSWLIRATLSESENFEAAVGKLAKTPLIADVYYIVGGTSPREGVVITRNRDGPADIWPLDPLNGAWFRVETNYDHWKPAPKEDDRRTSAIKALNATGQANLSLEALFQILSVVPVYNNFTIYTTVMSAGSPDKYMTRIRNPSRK", "assay": "Inhibition of human NAAA up to 125 uM", "conditions": "dose microM <=125"}, "[19]": {"assay": "Elimination half life in C57BL/6 mouse at 10 mg/kg, po measured up to 4 hrs by LC/MS-MS analysis", "type": "ADME, organism-based", "conditions": "in vivo", "procedure,_shortened": "as §4"}, "[20]": {"system": "SH-SY5Y", "assay": "Effect on HexCer (d18:1/16:0) levels in human SH-SY5Y cells at 1 to 10 uM incubated for 3 hrs by LC-MS analysis", "type": "functional, cell-based", "conditions": "dose 1-10 µM", "procedure,_shortened": "as §2"}, "[21]": {"target": "T1, Acid ceramidase (Homo sapiens)", "assay": "Inhibition of acid ceramidase in human SH-SY5Y cells assessed as reduction in sphingolipid levels at 10 uM incubated for 1 to 6 hrs by LC-MS analysis", "type": "cell-based", "conditions": "time 1-6 hrs, TDE = time-dependent effect", "procedure,_shortened": "as §3"}, "[22]": {"target": "T1, Acid ceramidase (Homo sapiens)", "assay": "Irreversible covalent inhibition of human acid ceramidase using N-lauroyl ceramide incubated for 1 hr by LC/MS analysis"}, "[23]": {"assay": "Half life in mouse plasma at 2 uM by LC/MS-MS analysis", "type": "ADME, cell-free", "procedure,_shortened": "as §1"}, "[24]": {"assay": "Volume of distribution at steady state in C57BL/6 mouse at 10 mg/kg, po measured up to 4 hrs by LC/MS-MS analysis", "type": "ADME, organism-based", "conditions": "in vivo"}, "[25]": {"target": "T1, Acid ceramidase (Homo sapiens)", "assay": "Inhibition of acid ceramidase in human SH-SY5Y cells assessed as intracellular accumulation of Cer (d18:1/16:0) at 10 uM incubated for 1 to 6 hrs by LC-MS analysis", "type": "cell-based", "conditions": "time 1-6 hrs", "procedure,_shortened": "as §3"}, "[26]": {"assay": "Stability in mouse liver microsomes at 4.6 uM in presence of NADPH after 60 mins by LC/MS-MS analysis", "type": "ADME, Microsome", "conditions": "read-out: Stabilty", "procedure,_shortened": "as §1"}, "[27]": {"target": "T1, Acid ceramidase (Homo sapiens)", "assay": "Inhibition of acid ceramidase in human SH-SY5Y cells assessed as intracellular accumulation of Cer (d18:0/16:0) at 1 to 10 uM incubated for 3 hrs by LC-MS analysis", "type": "cell-based", "conditions": "dose 1-10 µM", "procedure,_shortened": "as §2"}, "[28]": {"target": "T1, Acid ceramidase (Homo sapiens)", "assay": "Inhibition of acid ceramidase in human SH-SY5Y cells assessed as intracellular accumulation of Cer (d18:0/16:0) at 10 uM incubated for 1 to 6 hrs by LC-MS analysis", "type": "cell-based", "conditions": "time 1-6 hrs", "procedure,_shortened": "as §3"}, "[29]": {"system": "SH-SY5Y", "assay": "Effect on SM (d18:1/16:0) levels in human SH-SY5Y cells at 10 uM incubated for 1 to 6 hrs by LC-MS analysis", "type": "functional, cell-based", "conditions": "time 1-6 hrs", "procedure,_shortened": "as §3"}},
  "note": "Active and inactive are the calls of the source. The calls are words filed in the database; no cut-off is given here.",
  "data": [
    {"smiles": "CCCCCNC(=O)n1cc(-c2ccc(F)cc2C2CCN(C)CC2)oc1=O", "values": [
      {"measurement": "AUC", "setting": "[1]", "result": 31978, "unit": "ng·min/mL"},
      {"measurement": "solubility kinetic at 1 h, 250 µM", "setting": "[2]", "result": "> 250", "unit": "µM"},
      {"measurement": "inhibition", "setting": "[3]", "result": "Dose-dependent effect"},
      {"measurement": "IC50", "setting": "[4]", "result": 129, "unit": "nM"},
      {"measurement": "Activity", "setting": "[5]", "result": "inactive"},
      {"measurement": "Cmax", "setting": "[6]", "result": 278, "unit": "ng/mL"},
      {"measurement": "CL/F", "setting": "[7]", "result": 155, "unit": "mL/min/kg"},
      {"measurement": "inhibition", "setting": "[8]", "result": "Active"},
      {"measurement": "Vdss", "setting": "[9]", "result": 12.426, "unit": "L/kg"},
      {"measurement": "beta t1/2", "setting": "[10]", "result": 1.98, "unit": "h"},
      {"measurement": "Activity", "setting": "[11]", "result": "inactive"},
      {"measurement": "inhibition", "setting": "[12]", "result": "Dose-dependent effect"},
      {"measurement": "t1/2", "setting": "[13]", "result": "> 1", "unit": "h"},
      {"measurement": "F", "setting": "[14]", "result": 40, "unit": "%"},
      {"measurement": "Tmax", "setting": "[15]", "result": 0.5, "unit": "h"},
      {"measurement": "AUC", "setting": "[16]", "result": 42525, "unit": "ng·min/mL"},
      {"measurement": "inhibition", "setting": "[17]", "result": "Dose-dependent effect"},
      {"measurement": "inhibition", "setting": "[18]", "result": "inactive"},
      {"measurement": "beta t1/2", "setting": "[19]", "result": 2.45, "unit": "h"},
      {"measurement": "Activity", "setting": "[20]", "result": "inactive"},
      {"measurement": "inhibition", "setting": "[21]", "result": "Tde"},
      {"measurement": "inhibition", "setting": "[22]", "result": "Active"},
      {"measurement": "t1/2", "setting": "[23]", "result": 1.83, "unit": "h"},
      {"measurement": "Vdss", "setting": "[24]", "result": 32.877, "unit": "L/kg"},
      {"measurement": "inhibition", "setting": "[25]", "result": "Active"},
      {"measurement": "remaining at 1 h, 4.6 µM", "setting": "[26]", "result": 74, "unit": "%"},
      {"measurement": "inhibition", "setting": "[27]", "result": "Dose-dependent effect"},
      {"measurement": "inhibition", "setting": "[28]", "result": "Active"},
      {"measurement": "Activity", "setting": "[29]", "result": "inactive"}
    ]}
  ]
}
